In ChEMBL document CHEMBL3608261, “Metabolically programmed iron chelators” (Bioorg Med Chem, 2015):

Experiments:
Rattus norvegicus [1] = test: Drug metabolism in Sprague-Dawley rat liver assessed as (S)-4'-(HO)-DADFT-PEAA level at 300 umol/kg, sc up to 8 hrs by HPLC analysis; format: ADME, organism-based; conditions: in vivo
Outline: (§1)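 Male Sprague-Dawley rats (250–350 g) got a single sc dose of the monosodium salt at 300 µmol/kg, n=3 per time point. They were killed with CO2 at 0.5, 1, 2, 4 and 8 h. Citrated cardiac-puncture blood was spun to plasma, and liver, kidney, heart and pancreas were frozen. Tissue was homogenized 1:1 in water, given a methanol rinse, held 30 min at −20 °C, centrifuged and filtered. Read-out was reversed-phase HPLC, UV 310 nm.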

Rattus norvegicus [2] = test: Drug metabolism in Sprague-Dawley rat liver assessed as (S)-4'-(HO)-DADFT-PEA level at 300 umol/kg, sc up to 8 hrs by HPLC analysis; format: ADME, organism-based; conditions: in vivo; outline: as §1
Rattus norvegicus [3] = test: Drug metabolism in Sprague-Dawley rat kidney assessed as (S)-4'-(HO)-DADFT-PEAA level at 300 umol/kg, sc up to 8 hrs by HPLC analysis; format: ADME, organism-based; conditions: in vivo; outline: as §1
Sapajus apella = test: Iron clearing efficiency in […] Cebus apella assessed as clearance of iron in feces at 75 umol/kg, po […] relative to control; format: functional
Outline: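 Cebus apella monkeys (3.5–6.5 kg) were iron-overloaded with intravenous iron dextran to about 500 mg Fe/kg, reaching serum transferrin saturation of 70–80%. At least 60 days elapsed before use. Chelator was given at 75 µmol/kg po or sc, with the same animals dosed by both routes. Feces and urine were collected at 24 h intervals from 4 days before to 5 days after dosing, and iron was measured by flame absorption spectroscopy. ICE = 2-day post-drug output minus 4-day mean baseline, divided by theoretical output (2:1 ligand:Fe), as %. Mean ± SEM.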

Rattus norvegicus [4] = test: Drug metabolism in Sprague-Dawley rat pancreas assessed as (S)-4'-(HO)-DADFT-PEA level at 300 umol/kg, sc up to 8 hrs by HPLC analysis; format: ADME, organism-based; conditions: in vivo; outline: as §1
Rattus norvegicus [5] = test: Drug metabolism in Sprague-Dawley rat pancreas assessed as (S)-4'-(HO)-DADFT-PEAA level at 300 umol/kg, sc up to 8 hrs by HPLC analysis; format: ADME, organism-based; conditions: in vivo; outline: as §1
Rattus norvegicus [6] = test: Drug metabolism in Sprague-Dawley rat plasma assessed as (S)-4'-(HO)-DADFT-PEA level at 300 umol/kg, sc up to 8 hrs by HPLC analysis; format: ADME, organism-based; conditions: in vivo; outline: as §1
Rattus norvegicus [7] = test: Drug metabolism in Sprague-Dawley rat kidney assessed as (S)-4'-(HO)-DADFT-PEA level at 300 umol/kg, sc up to 8 hrs by HPLC analysis; format: ADME, organism-based; conditions: in vivo; outline: as §1
[8] = Drug metabolism in Sprague-Dawley rat plasma assessed as parent compound level at 300 umol/kg, sc after 0.5 hrs by HPLC analysis; format: ADME, organism-based; conditions: read-out: Stability
Outline: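 Rats (male Sprague-Dawley, 250–350 g) were dosed sc once with the monosodium salt, 300 µmol/kg, three animals per time point up to 8 h. Plasma came from citrated cardiac blood; liver was frozen after CO2 euthanasia. Parent and metabolites were quantified by HPLC with UV at 310 nm against linear calibration curves (detection limit 0.25 µM, linear 1–1000 µM). Data are means.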

Rattus norvegicus [9] = test: Iron clearing efficiency in bile duct cannulated Sprague-Dawley rat assessed as clearance of iron in urine at 300 umol/kg, po measured at 3 hrs intervals for up to 48 hrs relative to control; format: functional
Rattus norvegicus [10] = test: Iron clearing efficiency in bile duct cannulated Sprague-Dawley rat assessed as clearance of iron in bile at 300 umol/kg, po measured at 3 hrs intervals for up to 48 hrs relative to control; format: functional
Outline: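 Non-iron-overloaded male Sprague-Dawley rats (400–450 g) with cannulated bile ducts received 300 µmol/kg po or sc. […] Bile was sampled every 3 h for up to 48 h and urine at 24 h intervals. ICE = (treated minus control iron excretion) / theoretical output (2:1 ligand:Fe) × 100 over 48 h. Mean ± SEM.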

Rattus norvegicus [11] = test: Drug metabolism in Sprague-Dawley rat heart assessed as (S)-4'-(HO)-DADFT-PEA level at 300 umol/kg, sc up to 8 hrs by HPLC analysis; format: ADME, organism-based; conditions: in vivo; outline: as §1
Rattus norvegicus [12] = test: Drug metabolism in Sprague-Dawley rat heart assessed as (S)-4'-(HO)-DADFT-PEAA level at 300 umol/kg, sc up to 8 hrs by HPLC analysis; format: ADME, organism-based; conditions: in vivo; outline: as §1
Rattus norvegicus [13] = test: Drug metabolism in Sprague-Dawley rat liver assessed as (S)-4'-(HO)-DADFT level at 300 umol/kg, sc after 8 hrs; format: ADME, organism-based; conditions: in vivo
Rattus norvegicus [14] = test: Drug metabolism in Sprague-Dawley rat plasma assessed as (S)-4'-(HO)-DADFT-PEAA level at 300 umol/kg, sc up to 8 hrs by HPLC analysis; format: ADME, organism-based; conditions: in vivo; outline: as §1

Drug metabolism (Rattus norvegicus [1]): metabolite_notdetected
Drug metabolism (Rattus norvegicus [2]): metabolite_detected
Drug metabolism (Rattus norvegicus [3]): metabolite_notdetected
Drug metabolism (Rattus norvegicus [4]): metabolite_detected
Drug metabolism (Rattus norvegicus [5]): metabolite_notdetected
Drug metabolism (Rattus norvegicus [6]): metabolite_detected
Drug metabolism (Rattus norvegicus [7]): metabolite_detected
remaining at 0.5 h [8]: 95%
Drug metabolism (Rattus norvegicus [11]): metabolite_detected
Drug metabolism (Rattus norvegicus [12]): metabolite_notdetected
Drug metabolism (Rattus norvegicus [13]): metabolite_notdetected
Drug metabolism (Rattus norvegicus [14]): metabolite_notdetected
Compound: COCCOCCOc1ccc(C2=N[C@@](C)(C(=O)O)CS2)c(O)c1 [SP-420]
Activity (Sapajus apella): 93%
Activity (Rattus norvegicus [9]): 3%
Activity (Rattus norvegicus [10]): 97%
